The values below come from PubChem BioAssay AID809 (SRMLSC, 2007).

SMILES strings stand for the structures. Active and inactive are the calls of the source.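 Rule for the calls: active = EC50 for reversing nicotinamide-shortened yeast lifespan at or below a set limit; inactive = EC50 above that limit.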

For orientation: EC50 means the concentration at which the effect is half-maximal.

This assay deals with S. cerevisiae DeaD BB579, nicotinamide rescue growth, OD615 48 h. Description: BB579 yeast growth restoration under nicotinamide – S. cerevisiae, yeast lifespan extension project, dose response (AID 809). In outline:
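System: Saccharomyces cerevisiae DeaD strain BB579, log-phase cells | Buffer or medium: CSMM-D glucose restrictive medium | Timing: 4 h pre-incubation, 48 h exposure at 30 °C | Technique: OD615 absorbance | Evaluation: Culture growth as lifespan proxy | Compound: 0.078–10 µM compound, 0.5% DMSO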
For `CCNCCNC(=O)c1c(O)c2cccc3c2n(c1=O)CCC3`, the EC50 is 6.32 µM. As for `CS(=O)(=O)c1nc(-c2ccco2)cc(C(F)(F)F)n1`, the figure is 4.01 µM; as for `CCC(=O)Nc1ccccc1Sc1ncnc2scc(-c3ccccc3)c12`, > 10 µM (inactive). As for `CC(=Nc1ccc2c(c1)nc(CO)n2C)C1=C(O)CC(C)(C)CC1=O`, the figure is > 10 µM (inactive); as for `CCOC(=O)CC1=NN(c2ccccc2)C(=O)/C1=C\c1ccc(OC)cc1OC`, 8.5 µM. As for `C[C@]12CC[C@@H]3c4ccc(O)cc4CC[C@H]3[C@@H]1CC[C@@H]2OC(=O)CCC(=O)O`, the figure is 5.42 µM. Take `Fc1cccc2sc(Nc3nnc(-c4ccccc4)o3)nc12`: the EC50 was 3.02 µM. Take `Cc1nc(SC(C)C)[nH]c(=O)c1Cc1ccccc1`: the EC50 was > 10 µM (inactive). Turning to `CN1OC(c2ccccc2)=C(CO)C1c1ccccc1` (centres undefined), the EC50 is > 10 µM (inactive). Regarding `CCCCCOC(=O)CSc1nc2c(c(=O)[nH]c(=O)n2C)n1CCc1ccccc1`, the EC50 is > 10 µM (inactive).

Take `O=C1c2ccccc2C(=O)N1Cc1nc2ccccc2c(=O)n1-c1ccc(Br)cn1`: the EC50 was 1.67 µM.

Turning to `CSc1ccc(S(=O)(=O)NCc2ccc(Cl)cc2Cl)cc1`, the EC50 is > 10 µM (inactive).

As for `O=C(NCc1ccc(Cl)cc1)c1ccccc1CCc1ccccc1`, the EC50 is 7.94 µM. As for `COc1ccc(C(CNC(=O)c2cccc(Br)c2)N2CCCC2)cc1` (centres undefined), the figure is > 10 µM (inactive); as for `COc1ccc2c(=O)c3c(=O)n(Cc4ccco4)c(-c4ccc(C)cc4)nc3oc2c1`, 6.81 µM; as for `CCN1C(=O)/C(=C/N(C(C)=O)c2ccccc2)N(c2ccccc2)C1=S`, > 10 µM (inactive). As for `CCOc1ccc(N=Cc2c(O)c3ccccc3oc2=O)cc1`, the figure is > 10 µM (inactive); as for `CCOC(=O)c1[nH]nc(C(=O)c2ccc(Br)cc2)c1O`, 5.89 µM; as for `COc1ccc(N(C)C(=S)Nc2ccc3nc(C)c(C)nc3c2)cc1`, > 10 µM (inactive). As for `CN(Cc1c(O)ccc2c1oc(=O)c1ccccc12)C1CCCCC1`, the figure is > 10 µM (inactive). `CN(c1ccccc1)c1nc2ccsc2c(=O)s1`: the EC50 is > 10 µM (inactive). In the case of `N#C/C(=C\c1ccccc1)C(=O)N(c1ccccn1)C1CCCCC1` it was 6.66 µM.

For `COc1cccc(C2CC3C(=O)C=CC2N3Cc2ccccc2)c1` (centres undefined), the EC50 is 6.1 µM. In the case of `CCOC(=O)c1nnn(-c2nonc2N)c1CN1CCc2ccccc2C1` it was 9.77 µM. With `CC(=C1C(=O)c2ccccc2C1=O)N1CCN(c2ccccn2)CC1`, the EC50 was 7.21 µM. Consider `COc1ccc(C(=O)On2c(-c3ccc(Br)cc3)nc3ccccc3c2=O)cc1`, for which the EC50 was 3.02 µM. Regarding `Cc1nc2ccccc2n1-c1ccccc1`, the EC50 was > 10 µM (inactive). As for `CCOC(=O)/C(=C/c1ccc(OC(=O)c2ccccc2)cc1)C(C)=O`, the figure is 4.96 µM; as for `CS(=O)(=O)c1nc(-c2cccs2)cc(C(F)(F)F)n1`, 3.91 µM. Regarding `O=Cc1cc2ccccc2nc1SCc1ccc(Cl)cc1`, the EC50 was 8.27 µM.

With `COc1ccccc1C(=O)Oc1cc(N)n(S(=O)(=O)c2ccc(C)cc2)n1`, the EC50 was > 10 µM (inactive). In the case of `COc1ccc(/C(O)=C/C(=O)C(=O)Nc2c(C)n(C)n(-c3ccccc3)c2=O)cc1` it was 5.85 µM. Take `CC1CC(C)CN(S(=O)(=O)c2cccc(C(=O)N3C(=O)c4cccc(N)c4C3=O)c2)C1` (centres undefined): the EC50 is 4.71 µM. As for `O=C(CS(=O)c1ccc(C(F)(F)F)cc1[N+](=O)[O-])Oc1ccccc1` (centres undefined), the figure is 5.19 µM; as for `O=C(NCCc1ccccn1)C(F)(F)C(F)(F)C(F)(F)C(F)(F)C(F)(F)C(F)(F)C(F)(F)C(F)F`, > 10 µM (inactive). As for `Cc1ccc(-c2ccc(/C=C3\C(=O)ON=C3c3ccccc3)o2)c([N+](=O)[O-])c1`, the figure is 6.93 µM; as for `CCC(=O)N1CCN(CCN=CC2=C(O)CC(c3cccs3)CC2=O)CC1` (centres undefined), 9.98 µM; as for `O=S1(=O)C=C(Sc2nnc(-c3ccccc3)o2)c2ccccc21`, 9.27 µM. In the case of `CC(C)(C)C1CCc2[nH]nc(C(=O)O)c2C1` (centres undefined) it was 1.2 µM.

In the case of `CC(C)n1c(=O)c2c(O)cc(=O)oc2c2ccccc21`, the EC50 is 0.63 µM. In the case of `Cc1ccc(C(=O)/C=C\C(=O)c2ccc(C)cc2)cc1` it was 9.15 µM. In the case of `O=S1(=O)C=C(Sc2nc3ccccc3s2)c2ccccc21` it was > 10 µM (inactive).

As for `O=c1c2c3c(sc2ncn1/N=C/c1ccc([N+](=O)[O-])o1)CCCC3`, the EC50 is > 10 µM (inactive). As for `CCCCSc1nc(O)c(C2OC(=O)c3c2ccc(OC)c3OC)c(=O)n1C` (centres undefined), the figure is 5.79 µM; as for `CN1C/C(=C/c2cccnc2)C(=O)/C(=C/c2cccnc2)C1`, > 10 µM (inactive); as for `CC(=O)Nc1nc(C)c(Oc2ccccc2)c(=O)[nH]1`, > 10 µM (inactive). As for `CCOc1ccc(C(=O)C(CN2CCOCC2)c2ccccc2)cc1` (centres undefined), the figure is 7.92 µM; as for `Cn1c(=O)c2c(nc(Br)n2Cc2ccc3ccccc3c2)n(C)c1=O`, > 10 µM (inactive).

In the case of `CC(=C1C(=O)c2ccccc2C1=O)N1CCN(C/C=C/c2ccccc2)CC1`, the EC50 is > 10 µM (inactive). Turning to `O=C1/C(=N/n2cnnc2)c2ccccc2N1Cc1ccccc1`, the EC50 is 9.61 µM.

As for `Cc1ccc(NC(=O)CN2CCN(CCN=CC3=C(O)CC(c4ccccc4)CC3=O)CC2)cc1` (centres undefined), the EC50 was 9.58 µM. In the case of `O=S(=O)(Nc1cccc2c1CCCC2)c1ccc(Cl)cc1` it was > 10 µM (inactive); in that of `CN(C)C=C1C(=O)N(C2CCCCC2)C(=O)N(C2CCCCC2)C1=O`, 6.96 µM.

In the case of `COCCN(CCOC)S(=O)(=O)c1ccc(C(=O)Nc2sc3c(c2C(N)=O)CCCCC3)cc1`, the EC50 was > 10 µM (inactive). As for `CCN1CCCC1CNC(=O)COc1cc(=O)n(C)c2ccccc12` (centres undefined), the figure is > 10 µM (inactive). As for `COc1ccc(CC(=O)Nc2ccc3c(c2)CCC3)cc1S(=O)(=O)N1CCOCC1`, the figure is > 10 µM (inactive); as for `COc1ccc(C(=O)Nc2ccc(OCc3ccccc3)cc2)cc1[N+](=O)[O-]`, > 10 µM (inactive). `CCc1ccc2nc(N3C(=O)C(O)=C(C(=O)c4ccco4)C3c3cccs3)sc2c1` (centres undefined): the EC50 is 9.41 µM. In the case of `CCCc1nc2c(c(=O)c3ccccc3n2C)c(=O)n1C1CCCCCC1` it was > 10 µM (inactive); in that of `Cc1ccc(N(C)C(=O)Oc2ccc(C(=O)c3ccc(Cl)cc3)cc2)cc1`, > 10 µM (inactive). On to `CCCCCCN1CC(C(=O)OCC)C(=O)C1=O` (centres undefined), for which the EC50 was 4.74 µM. For `CCOc1ccc(C2=NNC(c3cccs3)=Nc3ccc(OCC)cc32)cc1`, the EC50 is > 10 µM (inactive).

As to `COn1c(SC2CCCCC2)nc2ccccc2c1=O`, the EC50 is 1.14 µM. Turning to `COC(=O)CCS(=O)(=O)c1nc(-c2ccccc2)cc(C(F)(F)F)n1`, the EC50 was 1.99 µM. As to `O=C(/C(=C/c1ccccc1)n1cncn1)c1ccc(Cl)cc1Cl`, the EC50 is 1.07 µM. Consider `O=C(c1ccc(F)cc1)C(CN1CCOCC1)c1ccccc1` (centres undefined), for which the EC50 is 1.12 µM. As for `CCc1c(C)c(C#N)c2nc3ccccc3n2c1Cl`, the figure is > 10 µM (inactive); as for `COc1ccc(/C=C/C(=O)C2C(=O)C=C(C)OC2=O)cc1O` (centres undefined), 7.47 µM; as for `CCOC(=O)/C(=C\c1cn(C)c2ccccc12)[N+](=O)[O-]`, 3.11 µM.

On to `CC[n+]1ccc(C[n+]2ccccc2)c2ccccc21`, for which the EC50 was > 10 µM (inactive). For the compound `O=C(CCl)c1ccc(Cc2ncc(C(F)(F)F)cc2Cl)s1`, the EC50 was 3.83 µM.

Consider `CC1CCCCC1NC(=O)/C(C#N)=C/c1ccccc1F` (centres undefined), for which the EC50 is 7.11 µM.

For `O=c1c(-c2ccc(Cl)cc2)[n+]([O-])c2ccccc2n1OCc1ccccn1`, the EC50 was > 10 µM (inactive).

In the case of `O=C(O)c1cccc2c1C(=O)N(C1CCCCC1)C2`, the EC50 is 4.22 µM. In the case of `CCCCCCCCn1c(=O)c(C(=O)OCC)c(O)c2ccccc21` it was 9.18 µM; in that of `Nc1sc(-c2ccccc2)cc1C(=O)O`, > 10 µM (inactive). On to `COc1ccc(NC(=S)N2CCN(CCN=CC3=C(O)CC(c4ccccc4)CC3=O)CC2)cc1` (centres undefined), for which the EC50 was 7.32 µM. In the case of `COc1cc(Br)cc(-c2nc3c(c(=O)[nH]c(=O)n3Cc3ccccc3)n2C)c1O` it was > 10 µM (inactive). In the case of `C=CCn1c(O)c(C(CC)=NCCN2CCOCC2)c(=O)[nH]c1=O` it was > 10 µM (inactive). In the case of `C=C(C(=O)c1ccccc1)C(CC(=O)c1ccccc1)c1ccccc1` (centres undefined) it was 8.08 µM; in that of `O=C(CCc1ccccc1)NCCCN1CCOCC1`, > 10 µM (inactive); in that of `CS(=O)(=O)Oc1ccc(Br)cc1/C=C1/N=C(c2ccco2)OC1=O`, > 10 µM (inactive). For `COC(=O)C1=C(C(=O)OC)C(c2ccccc2O)c2sc(=O)[nH]c2S1` (centres undefined), the EC50 was 5.38 µM. As for `COc1cccc(/C=C2\C(=O)N(c3cccc(C)c3)C(=O)c3ccccc32)c1`, the figure is > 10 µM (inactive). As for `Cc1ccccc1OC(=O)n1c(=S)oc2cc(Cl)ccc21`, the figure is 6.59 µM; as for `COC(=O)CSc1ncccc1-c1nc2ccccc2[nH]1`, > 10 µM (inactive). In the case of `CCn1cc(C(=O)O)c(=O)c2ccc(C)nc21` it was 3.62 µM; in that of `O=c1cc(-c2ccccc2Cl)oc2ccc([N+](=O)[O-])c(O)c12`, 7.35 µM; in that of `O=C1C(=C(O)c2ccccc2)C(=O)c2ccccc21`, > 10 µM (inactive). Consider `CC1=NN(c2ccc(C(F)(F)F)cn2)C(=O)C1`, for which the EC50 was > 10 µM (inactive). For `CC(C)n1c(-c2ccccc2F)n[nH]c1=S`, the EC50 was > 10 µM (inactive). In the case of `CC1C/C(=C\c2cccnc2)C(=O)/C(=C/c2cccnc2)C1` (centres undefined) it was 4.26 µM. Take `CSC1=NSC2=NC(=O)/C(=C\c3cccs3)C(=N)N12`: the 50% effective concentration (EC50) is 3.28 µM.

For `ClC(Cl)(c1nnnn1-c1ccccc1)c1nnnn1-c1ccccc1`, the EC50 is > 10 µM (inactive).
